From ChEMBL document CHEMBL3826914, “Selective photodepletion of malignant T cells in extracorporeal photopheresis with selenorhodamine photosensitizers” (Bioorg Med Chem, 2016) come the findings set out here.

One data set has as its system ABCB1. In words: Passive permeability in dog MDCK2-MDR1 cells expressing ABCB1 at 5 uM after 30 mins in presence of compound 15 by LC-MS/MS analysis. In kind it is ADME, cell-based, Canis lupus familiaris, MDCK-II. Particulars: MDCK-MDR1, with compound 15 (concentration not stated), read-out: permeability. The method in brief:
(§1)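 MDR1-transfected MDCKII cells (passage 16–42) were seeded at 50,000 cells cm^-2 on Transwell filters and used on day 6. Monolayers were rinsed in DPBS with 10^-2 M HEPES, pH 7.4, at 37 °C. They were preincubated 30 min in 4.3 mg/mL BSA/DPBSH with or without 5×10^-6 M P-gp inhibitor. 5 μM dye was added apically or basolaterally and samples taken after 1 h at 37 °C with nutation. Quantitation was by LC-MS/MS; P_passive is the mean of P_AB and P_BA under full inhibition. Mean ± SD.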
With `CN1CCC(C)(C)c2cc3c(cc21)[Se]c1cc2c(cc1=C3c1ccc(C(=O)N3CCCCC3)s1)C(C)(C)CC[N+]=2C.[Cl-]`, the Papp at 0.5 h, 5 µM stood at 0.2 ×10⁻⁶ cm/s.

The next data set deals with HuT78. In words: Phototoxicity in GFP expressing human HUT78 cells co-cultured with human PBMC cells assessed as cell survival at 7.5 x 10^-8 M preincubated 20 mins in photosensitizer media followed by growth in photosensitizer-free media for 30 mins measured 18 hrs after exposure to 5 J/cm2 irradiation by FACS analysis. Particulars: HuT78, light or radiation study, read-out: Survival. In kind it is functional. A digest of the protocol:
(§2)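 Non-stimulated PBMCs from healthy donors (Ficoll-separated) were mixed 5:1 with GFP-transfected, sorted (>98%) HUT-78 cells. Cells took up 7.5×10^-8 M photosensitizer for 20 min, then spent 30 min in dye-free medium. They were exposed to 5 J cm^-2 light (600 nm LED) with rotation at 180 rpm. Survival was gated by FACS (GFP, CD3, CD4, CD8) 18 h later versus non-irradiated controls. Triplicate; mean ± SEM.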
Background: Flow cytometry measures light scatter and fluorescence of single cells or particles in a stream.
Regarding `CN1CCC(C)(C)c2cc3c(cc21)[Se]c1cc2c(cc1=C3c1ccc(C(=O)N3CCCCC3)s1)C(C)(C)CC[N+]=2C.[Cl-]`, the viability at 0.075 µM is 2.4%.

System in the next data set: not listed separately
In words: Drug uptake in SEB-stimulated human CD25 positive cells assessed as mean fluorescence intensity at 5 x 10^-8 M preincubated for 20 mins followed by growth in photosensitizer-free media for 30 mins by flow cytometric analysis relative to control. Particulars: 0.5 h, 0.05 µM.
Take `CN1CCC(C)(C)c2cc3c(cc21)[Se]c1cc2c(cc1=C3c1ccc(C(=O)N3CCCCC3)s1)C(C)(C)CC[N+]=2C.[Cl-]`: the Flu intensity is on record as 10900 a.u.

System in the next data set: not listed separately
In words: N-octanol/water partition coefficient, logP of the compound at 23 degC after 1 hr by HPLC based shake flask method. Format: physicochemical.
Settings: not given
A digest of the protocol: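 Shake-flask method using 1-octanol: 3–5 min of mixing, then 1 h settling. Equilibration and measurement were at 23 °C, in triplicate.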
As a reminder, the logP is the decadic logarithm of the partition coefficient of the neutral form, usually between octanol and water. `CN1CCC(C)(C)c2cc3c(cc21)[Se]c1cc2c(cc1=C3c1ccc(C(=O)N3CCCCC3)s1)C(C)(C)CC[N+]=2C.[Cl-]` registered a logP of 3.42.

System in a further data set: not listed separately
In words: Drug extrusion in SEB-stimulated human CD25 positive cells assessed as change in mean fluorescence intensity at 5 x 10^-8 M preincubated for 20 mins followed by growth in photosensitizer-free media for 30 mins by flow cytometric analysis relative to control. Particulars: 0.5 h, 0.05 µM.
For the compound `CN1CCC(C)(C)c2cc3c(cc21)[Se]c1cc2c(cc1=C3c1ccc(C(=O)N3CCCCC3)s1)C(C)(C)CC[N+]=2C.[Cl-]`, the Activity came out at 33.5%.

The next data set has as its system ABCB1. In words: Permeability from basolateral to apical side in dog MDCK2-MDR1 cells expressing ABCB1 at 5 uM after 30 mins in absence of compound 15 by LC-MS/MS analysis. Format: ADME, cell-based, Canis lupus familiaris, MDCK-II. Particulars: MDCK-MDR1, read-out: permeability. A digest of the protocol:
as §1
`CN1CCC(C)(C)c2cc3c(cc21)[Se]c1cc2c(cc1=C3c1ccc(C(=O)N3CCCCC3)s1)C(C)(C)CC[N+]=2C.[Cl-]`: the Papp B→A at 0.5 h, 5 µM is 6.5 ×10⁻⁶ cm/s.

System in another data set: not listed separately
In words: Drug uptake in SEB-stimulated human CD25 negative cells assessed as mean fluorescence intensity at 5 x 10^-8 M preincubated for 20 mins followed by growth in photosensitizer-free media for 30 mins by flow cytometric analysis relative to control. Particulars: 0.5 h, 0.05 µM.
Turning to `CN1CCC(C)(C)c2cc3c(cc21)[Se]c1cc2c(cc1=C3c1ccc(C(=O)N3CCCCC3)s1)C(C)(C)CC[N+]=2C.[Cl-]`, the Flu intensity amounted to 2500 a.u.

For another data set, the system named is ABCB1. In words: Permeability from apical to basolateral side in dog MDCK2-MDR1 cells expressing ABCB1 at 5 uM after 30 mins in absence of compound 15 by LC-MS/MS analysis. Format: ADME, cell-based, Canis lupus familiaris, MDCK-II. Particulars: MDCK-MDR1, read-out: permeability. A digest of the protocol:
as §1
Take `CN1CCC(C)(C)c2cc3c(cc21)[Se]c1cc2c(cc1=C3c1ccc(C(=O)N3CCCCC3)s1)C(C)(C)CC[N+]=2C.[Cl-]`: the Papp A→B at 0.5 h, 5 µM was 0.18 ×10⁻⁶ cm/s.

A further data set deals with ABCB1. In words: Permeability from apical to basolateral side in dog MDCK2-MDR1 cells expressing ABCB1 at 5 uM after 30 mins in presence of compound 15 by LC-MS/MS analysis. Particulars: MDCK-MDR1, with compound 15 (concentration not stated), read-out: permeability. Format: ADME, cell-based, Canis lupus familiaris, MDCK-II. The method in brief:
as §1
Turning to `CN1CCC(C)(C)c2cc3c(cc21)[Se]c1cc2c(cc1=C3c1ccc(C(=O)N3CCCCC3)s1)C(C)(C)CC[N+]=2C.[Cl-]`, the Papp A→B at 0.5 h, 5 µM is 0.051 ×10⁻⁶ cm/s.

System in the next data set: not listed separately
In words: Drug extrusion in human CD8 positive cells assessed as change in mean fluorescence intensity at 5 x 10^-8 M preincubated for 20 mins followed by growth in photosensitizer-free media for 30 mins by flow cytometric analysis relative to control. In kind it is cell-based. Particulars: 0.5 h, 0.05 µM.
Consider `CN1CCC(C)(C)c2cc3c(cc21)[Se]c1cc2c(cc1=C3c1ccc(C(=O)N3CCCCC3)s1)C(C)(C)CC[N+]=2C.[Cl-]`, for which the Activity is given as 76.2%.

System in a further data set: not listed separately
In words: Drug extrusion in SEB-stimulated human CD25 positive cells assessed as mean fluorescence intensity at 5 x 10^-8 M preincubated for 20 mins followed by growth in photosensitizer-free media for 30 mins by flow cytometric analysis relative to control. Particulars: 0.5 h, 0.05 µM.
For `CN1CCC(C)(C)c2cc3c(cc21)[Se]c1cc2c(cc1=C3c1ccc(C(=O)N3CCCCC3)s1)C(C)(C)CC[N+]=2C.[Cl-]`, the Flu intensity is 7300 a.u.

System in another data set: not listed separately
In words: Phototoxicity human CD3 positive cells co-cultured with GFP expressing human HUT78 cells assessed as cell survival at 7.5 x 10^-8 M preincubated 20 mins in photosensitizer media followed by growth in photosensitizer-free media for 30 mins measured 18 hrs after exposure to 5 J/cm2 irradiation by FACS analysis. In kind it is cell-based. Particulars: read-out: Survival. The method in brief: as §2
With `CN1CCC(C)(C)c2cc3c(cc21)[Se]c1cc2c(cc1=C3c1ccc(C(=O)N3CCCCC3)s1)C(C)(C)CC[N+]=2C.[Cl-]`, the viability at 18 h, 0.075 µM is 7.2%.

The test system of another data set is HuT78. In words: Drug uptake in GFP expressing human HUT78 cells co-cultured with non-stimulated human PBMC cells assessed as change in mean fluorescence intensity at 7.5 x 10^-8 M after 20 mins followed by growth in photosensitizer-free media for 30 mins by flow cytometric analysis relative to control. In kind it is cell-based. Particulars: hut78, 0.5 h, 0.075 µM.
Turning to `CN1CCC(C)(C)c2cc3c(cc21)[Se]c1cc2c(cc1=C3c1ccc(C(=O)N3CCCCC3)s1)C(C)(C)CC[N+]=2C.[Cl-]`, the Activity was found to be 43.1%.

For another data set, the system named is HuT78. Particulars: human, hut78, 0.5 h, 0.075 µM.
Take `CN1CCC(C)(C)c2cc3c(cc21)[Se]c1cc2c(cc1=C3c1ccc(C(=O)N3CCCCC3)s1)C(C)(C)CC[N+]=2C.[Cl-]`: the Flu intensity is given as 9130 a.u.

Another data set has as its system HuT78. Particulars: human, hut78, 0.5 h, 0.075 µM. This is another data set of the same source.
The compound `CN1CCC(C)(C)c2cc3c(cc21)[Se]c1cc2c(cc1=C3c1ccc(C(=O)N3CCCCC3)s1)C(C)(C)CC[N+]=2C.[Cl-]` showed a Flu intensity of 6240 a.u.

System in the next data set: not listed separately
In words: Phototoxicity human CD8 positive cells co-cultured with GFP expressing human HUT78 cells assessed as cell survival at 7.5 x 10^-8 M preincubated 20 mins in photosensitizer media followed by growth in photosensitizer-free media for 30 mins measured 18 hrs after exposure to 5 J/cm2 irradiation by FACS analysis. In kind it is cell-based. Particulars: read-out: Survival. The method in brief: as §2
Regarding `CN1CCC(C)(C)c2cc3c(cc21)[Se]c1cc2c(cc1=C3c1ccc(C(=O)N3CCCCC3)s1)C(C)(C)CC[N+]=2C.[Cl-]`, the viability at 18 h, 0.075 µM came to 42.4%.

System in a further data set: not listed separately
In words: Drug extrusion in human CD3 positive cells assessed as change in mean fluorescence intensity at 5 x 10^-8 M preincubated for 20 mins followed by growth in photosensitizer-free media for 30 mins by flow cytometric analysis relative to control. Particulars: 0.5 h, 0.05 µM. In kind it is cell-based.
As to `CN1CCC(C)(C)c2cc3c(cc21)[Se]c1cc2c(cc1=C3c1ccc(C(=O)N3CCCCC3)s1)C(C)(C)CC[N+]=2C.[Cl-]`, the Activity is listed as 51.3%.

System in another data set: not listed separately
In words: Phototoxicity human CD4 positive cells co-cultured with GFP expressing human HUT78 cells assessed as cell survival at 7.5 x 10^-8 M preincubated 20 mins in photosensitizer media followed by growth in photosensitizer-free media for 30 mins measured 18 hrs after exposure to 5 J/cm2 irradiation by FACS analysis. In kind it is cell-based. Particulars: read-out: Survival. A digest of the protocol: as §2
In the case of `CN1CCC(C)(C)c2cc3c(cc21)[Se]c1cc2c(cc1=C3c1ccc(C(=O)N3CCCCC3)s1)C(C)(C)CC[N+]=2C.[Cl-]`, the viability at 18 h, 0.075 µM stood at 1.1%.

System in the next data set: not listed separately
In words: Drug extrusion in SEB-stimulated human CD25 negative cells assessed as mean fluorescence intensity at 5 x 10^-8 M preincubated for 20 mins followed by growth in photosensitizer-free media for 30 mins by flow cytometric analysis relative to control. Particulars: 0.5 h, 0.05 µM.
`CN1CCC(C)(C)c2cc3c(cc21)[Se]c1cc2c(cc1=C3c1ccc(C(=O)N3CCCCC3)s1)C(C)(C)CC[N+]=2C.[Cl-]`: the Flu intensity is on record as 1100 a.u.

Another data set deals with ABCB1. In words: Permeability from basolateral to apical side in dog MDCK2-MDR1 cells expressing ABCB1 at 5 uM after 30 mins in presence of compound 15 by LC-MS/MS analysis. Format: ADME, cell-based, Canis lupus familiaris, MDCK-II. Particulars: MDCK-MDR1, with compound 15 (concentration not stated), read-out: permeability. The method in brief: as §1
Regarding `CN1CCC(C)(C)c2cc3c(cc21)[Se]c1cc2c(cc1=C3c1ccc(C(=O)N3CCCCC3)s1)C(C)(C)CC[N+]=2C.[Cl-]`, the Papp B→A at 0.5 h, 5 µM turned out to be 0.4 ×10⁻⁶ cm/s.

System in a further data set: not listed separately
In words: Drug extrusion in human CD4 positive cells assessed as change in mean fluorescence intensity at 5 x 10^-8 M preincubated for 20 mins followed by growth in photosensitizer-free media for 30 mins by flow cytometric analysis relative to control. Particulars: 0.5 h, 0.05 µM. In kind it is cell-based.
Consider `CN1CCC(C)(C)c2cc3c(cc21)[Se]c1cc2c(cc1=C3c1ccc(C(=O)N3CCCCC3)s1)C(C)(C)CC[N+]=2C.[Cl-]`, for which the Activity stood at 53.3%.

System in the next data set: not listed separately
In words: Drug extrusion in SEB-stimulated human CD25 negative cells assessed as change in mean fluorescence intensity at 5 x 10^-8 M preincubated for 20 mins followed by growth in photosensitizer-free media for 30 mins by flow cytometric analysis relative to control. Particulars: 0.5 h, 0.05 µM.
Turning to `CN1CCC(C)(C)c2cc3c(cc21)[Se]c1cc2c(cc1=C3c1ccc(C(=O)N3CCCCC3)s1)C(C)(C)CC[N+]=2C.[Cl-]`, the Activity was determined as 58%.
